Data published in ChEMBL document CHEMBL4020704, “Metabolite diversification by cultivation of the endophytic fungus Dothideomycete sp. in halogen containing media: Cultivation of terrestrial fungus in seawater” (Bioorg Med Chem, 2017).
Values after ≈ are worked out from the molar mass of the structure shown. Active and inactive are the calls of the source. No cut-off for these calls is given here.

Columns and labels:
HepG2 = assay: Cytotoxic activity against human HepG2 cells by MTT assay; assay type: functional, cell-based
Outline: (§1)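 Adherent cancer cell lines, viability read by MTT assay. Doxorubicin served as reference drug for A549, HepG2 and HuCCA-1, and etoposide also for HepG2. IC50 determined.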

Pseudomonas aeruginosa = assay: Antibacterial activity against Pseudomonas aeruginosa after 20 hrs by broth microdilution method; assay type: functional
Outline: (§2)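 Compounds dissolved in DMSO and two-fold serially diluted in 96-well plates, with final DMSO ≤0.5% (v/v). Inocula prepared in normal saline and adjusted to 0.5 McFarland turbidity. Plates incubated at 36 °C for 20 h, then absorbance read at 600 nm. MIC taken as the lowest concentration inhibiting growth.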

Enterococcus faecalis = assay: Antibacterial activity against Enterococcus faecalis after 20 hrs by broth microdilution method; assay type: functional; outline: as §2
[1] = test system: Staphylococcus epidermidis; assay: Antibacterial activity against Staphylococcus epidermidis after 20 hrs by broth microdilution method; assay type: functional; outline: as §2
HuCC-A1 = assay: Cytotoxic activity against human HuCCa1 cells by MTT assay; assay type: functional, cell-based; outline: as §1
Bacillus cereus = assay: Antibacterial activity against Bacillus cereus after 20 hrs by broth microdilution method; assay type: functional; outline: as §2
Staphylococcus aureus = assay: Antibacterial activity against Staphylococcus aureus after 20 hrs by broth microdilution method; assay type: functional; outline: as §2
Escherichia coli = assay: Antibacterial activity against Escherichia coli after 20 hrs by broth microdilution method; assay type: functional; outline: as §2
Salmonella typhimurium = assay: Antibacterial activity against Salmonella typhimurium after 20 hrs by broth microdilution method; assay type: functional; details: Salmonella enterica subsp. enterica serovar Typhimurium; outline: as §2
Shigella flexneri = assay: Antibacterial activity against Shigella flexneri after 20 hrs by broth microdilution method; assay type: functional; outline: as §2
MOLT-3 = assay: Cytotoxic activity against human MOLT3 cells by XTT assay; assay type: functional, cell-based
Outline: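 Non-adherent MOLT-3 leukemia cells, viability read by XTT assay. Etoposide served as reference drug. IC50 determined.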

| Compound | Activity (HepG2) | Activity (Pseudomonas aeruginosa) | Activity (Enterococcus faecalis) | Activity [1] | Activity (HuCC-A1) | Activity (Bacillus cereus) | Activity (Staphylococcus aureus) | Activity (Escherichia coli) | Activity (Salmonella typhimurium) | Activity (Shigella flexneri) | Activity (MOLT-3) | MIC [1] | MIC (Bacillus cereus) | MIC (Staphylococcus aureus) | IC50 (HuCC-A1) | IC50 (HepG2) | IC50 (MOLT-3) |
| --- | --- | --- | --- | --- | --- | --- | --- | --- | --- | --- | --- | --- | --- | --- | --- | --- | --- |
| C[C@H]1C=C[C@H]2C[C@@](O)(CO)CC[C@@H]2[C@@]1(C)C(=O)CCO | inactive | inactive | inactive | inactive | inactive | inactive | inactive | inactive | inactive | inactive | inactive | – | – | – | – | – | – |
| CO[C@@H](/C=C/C=C(\C)[C@H](O)[C@H](C)C(=O)O[C@H]1C[C@H](C)C[C@@H]2C=C[C@H](C)[C@](C)(C(=O)[C@H](O)CO)[C@@H]12)[C@@H](C)O | inactive | inactive | inactive | – | inactive | – | – | inactive | inactive | inactive | inactive | 100 µg/mL (≈ 191 µM) | 100 µg/mL (≈ 191 µM) | 100 µg/mL (≈ 191 µM) | – | – | – |
| C/C(=C\C=C\[C@H](O)[C@@H](C)O)[C@H](O)[C@H](C)C(=O)O[C@H]1C[C@H](CO)C[C@@H]2C=C[C@H](C)[C@](C)(C(=O)CCO)[C@@H]12 | inactive | inactive | inactive | inactive | inactive | inactive | inactive | inactive | inactive | inactive | inactive | – | – | – | – | – | – |
| C/C(=C\C=C\[C@H](O)[C@H](C)O)[C@H](O)[C@H](C)C(=O)O[C@H]1C[C@H](C)C[C@@H]2C=C[C@H](C)[C@](C)(C(=O)[C@H](O)CO)[C@@H]12 | inactive | inactive | inactive | inactive | inactive | inactive | inactive | inactive | inactive | inactive | inactive | – | – | – | – | – | – |
| COc1cccc2c1C(=O)c1c(O)c3c(c(O)c1C2=O)C[C@@](O)(C(=O)CO)C[C@@H]3O[C@H]1C[C@H](N)[C@H](O)[C@H](C)O1 [DOXORUBICIN] | – | – | – | – | – | – | – | – | – | – | – | – | – | – | 0.33 µg/mL (≈ 0.607 µM) | – | – |
| CC1=CC2=C(C[C@@H](C)C3=CC(=O)CC(C)O3)C(=O)[C@](C)(O)[C@@H](O)C2=CO1 (stereo partly drawn) | inactive | inactive | inactive | inactive | inactive | inactive | inactive | inactive | inactive | inactive | inactive | – | – | – | – | – | – |
| CO[C@@H](/C=C/C=C(\C)[C@H](O)[C@H](C)C(=O)O[C@H]1C[C@H](C)C[C@@H]2C=C[C@H](C)[C@](C)(C(=O)[C@H](O)CO)[C@@H]12)[C@H](C)O | inactive | inactive | inactive | inactive | inactive | inactive | inactive | inactive | inactive | inactive | inactive | – | – | – | – | – | – |
| O=C(N[C@H](CO)[C@H](O)c1ccc([N+](=O)[O-])cc1)C(Cl)Cl [CHLORAMPHENICOL] | – | – | – | – | – | – | – | – | – | – | – | 0.78 µg/mL (≈ 2.41 µM) | 0.78 µg/mL (≈ 2.41 µM) | 0.78 µg/mL (≈ 2.41 µM) | – | – | – |
| CC1=CC2=C(CC(C)C(=O)C[C@H](C)O)C(=O)[C@](C)(O)[C@@H](O)C2=CO1 (stereo partly drawn) | inactive | inactive | inactive | inactive | inactive | inactive | inactive | inactive | inactive | inactive | inactive | – | – | – | – | – | – |
| CN(C)[C@@H]1C(O)=C(C(N)=O)C(=O)[C@@]2(O)C(O)=C3C(=O)c4c(O)cccc4[C@@](C)(O)[C@H]3C[C@@H]12 [TETRACYCLINE] | – | – | – | – | – | – | – | – | – | – | – | 1.56 µg/mL (≈ 3.51 µM) | 6.25 µg/mL (≈ 14.1 µM) | 0.78 µg/mL (≈ 1.76 µM) | – | – | – |
| CC1=CC2=C(C[C@H](C)C3=CC(=O)CC(C)O3)C(=O)[C@](C)(O)[C@@H](O)C2=CO1 (stereo partly drawn) | inactive | inactive | inactive | inactive | inactive | inactive | inactive | inactive | inactive | inactive | inactive | – | – | – | – | – | – |
| COc1cc([C@@H]2c3cc4c(cc3[C@@H](O[C@@H]3O[C@@H]5CO[C@@H](C)O[C@H]5[C@H](O)[C@H]3O)[C@H]3COC(=O)[C@H]23)OCO4)cc(OC)c1O [ETOPOSIDE] | – | – | – | – | – | – | – | – | – | – | – | – | – | – | – | 24.3 µg/mL (≈ 41.3 µM) | 0.04 µg/mL (≈ 0.068 µM) |
| C[C@H]1C=C[C@H]2C[C@@H](CO)C[C@H](O)[C@@H]2[C@@]1(C)C(=O)[C@H](O)CO | inactive | inactive | inactive | inactive | inactive | inactive | inactive | inactive | inactive | inactive | inactive | – | – | – | – | – | – |
